Reference: ChEMBL document CHEMBL4715748, “Synthesis and biological investigation of new equatorial (β) stereoisomers of 3-aminotropane arylamides with atypical antipsychotic profile” (Bioorg Med Chem, 2016)
pKi: −log10 of the molar value.

Assays:
[1] = tested on: Mus musculus; test: Antipsychotic activity Swiss Albino mouse assessed as inhibition of DOI-induced head twitching by measuring number of episodes at 10 mg/kg, ip administered 30 mins prior to DOI stimulation (reference value: 19.63 to 19.88); type: functional; details: 0.5 h
Method in brief: (§1)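 Male Albino Swiss mice (24–28 g) were habituated to sawdust-lined cages 20 min before the first treatment. Compounds were suspended in 1% aqueous Tween 80 and given i.p. 30 min before (±)-DOI, 2.5 mg/kg i.p. in aqueous solution. Head twitches were counted blind over 20 min, n=8 per group, mean ± SEM, one-way ANOVA with Dunnett's test.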

[2] = Effect on body temperature in Swiss Albino mouse assessed as rectal body temperature at 10 mg/kg, ip measured after 90 mins by thermometer (reference value: 0.18 to 0.63 degreeC); type: ADME, organism-based; details: in vivo, 1.5 h
[3] = Effect on body temperature in Swiss Albino mouse assessed as rectal body temperature at 20 mg/kg, ip measured after 90 mins by thermometer (reference value: 0.18 to 0.63 degreeC); type: ADME, organism-based; details: in vivo, 1.5 h
[4] = tested on: Mus musculus; test: Effect on 8-OH-DPAT-induced hypothermia in Swiss albino mouse assessed as change in rectal body temperature at 20 mg/kg, ip pretreated with compound for 45 mins followed by 8-OH-DPAT challenge and measured after 60 min by thermometer (reference value: -0.66 to -0.5 degreeC); type: functional, organism-based; details: time 105.0 min
[5] = tested on: Mus musculus; test: Effect on 8-OH-DPAT-induced hypothermia in Swiss albino mouse assessed as change in rectal body temperature at 20 mg/kg, ip pretreated with compound for 45 mins followed by 8-OH-DPAT challenge and measured after 15 min by thermometer (reference value: -1.82 to -1.66 degreeC); type: functional, organism-based; details: time 60.0 min
[6] = Effect on body temperature in Swiss Albino mouse assessed as rectal body temperature at 20 mg/kg, ip measured after 30 mins by thermometer (reference value: 0.16 to 0.33 degreeC); type: ADME, organism-based; details: in vivo, 0.5 h
[7] = Effect on body temperature in Swiss Albino mouse assessed as rectal body temperature at 10 mg/kg, ip measured after 120 mins by thermometer (reference value: 0.15 to 1.11 degreeC); type: organism-based; details: in vivo, 2 h
[8] = tested on: Mus musculus; test: Effect on 8-OH-DPAT-induced hypothermia in Swiss albino mouse assessed as change in rectal body temperature at 10 mg/kg, ip pretreated with compound for 45 mins followed by 8-OH-DPAT challenge and measured after 45 min by thermometer (reference value: -1.04 to -0.78 degreeC); type: functional, organism-based; details: time 90.0 min
[9] = tested on: Mus musculus; test: Effect on 8-OH-DPAT-induced hypothermia in Swiss albino mouse assessed as change in rectal body temperature at 10 mg/kg, ip pretreated with compound for 45 mins followed by 8-OH-DPAT challenge and measured after 15 min by thermometer (reference value: -1.82 to -1.66 degreeC); type: functional, organism-based; details: time 60.0 min
[10] = tested on: Mus musculus; test: Effect on 8-OH-DPAT-induced hypothermia in Swiss albino mouse assessed as change in rectal body temperature at 20 mg/kg, ip pretreated with compound for 45 mins followed by 8-OH-DPAT challenge and measured after 30 min by thermometer (reference value: -1.36 to -1.12 degreeC); type: functional, organism-based; details: time 75.0 min
[11] = Effect on 8-OH-DPAT-induced lower lip retraction in Wistar rat at 20 mg/kg, ip pretreated with compound for 45 mins followed by 8-OH-DPAT challenge and measured after 15 mins (reference value: 2.7 to 2.8); type: functional; details: time 60 min, 1 h
[12] = Effect on body temperature in Swiss Albino mouse assessed as rectal body temperature at 10 mg/kg, ip measured after 60 mins by thermometer (reference value: 0.33 to 0.61 degreeC); type: ADME, organism-based; details: in vivo, 1 h
[13] = Effect on body temperature in Swiss Albino mouse assessed as rectal body temperature at 20 mg/kg, ip measured after 120 mins by thermometer (reference value: 0.15 to 1.11 degreeC); type: ADME, organism-based; details: in vivo, 2 h
[14] = Effect on 8-OH-DPAT-induced lower lip retraction in Wistar rat at 10 mg/kg, ip pretreated with compound for 45 mins followed by 8-OH-DPAT challenge and measured after 15 mins (reference value: 2.7 to 2.8); type: functional; details: time 60 min, 1 h
[15] = biological target: Dopamine D2 receptor and Serotonin 2a receptor (D2 and 5HT2a) (Rattus norvegicus) (UniProt P61169+P14842); test: Ratio of pKi for displacement of [3H]-ketanserin from rat cerebral cortex 5HT2A receptor measured after 20 mins by liquid scintillation counter method to pKi for displacement of [3H] Spiperone from rat striatum dopamine D2 receptor measured after 30 mins by liquid scintillation counter method
Dopamine D2 receptor and Serotonin 2a receptor (D2 and 5HT2a) (Rattus norvegicus), sequence (P14842 whole entry, looked up): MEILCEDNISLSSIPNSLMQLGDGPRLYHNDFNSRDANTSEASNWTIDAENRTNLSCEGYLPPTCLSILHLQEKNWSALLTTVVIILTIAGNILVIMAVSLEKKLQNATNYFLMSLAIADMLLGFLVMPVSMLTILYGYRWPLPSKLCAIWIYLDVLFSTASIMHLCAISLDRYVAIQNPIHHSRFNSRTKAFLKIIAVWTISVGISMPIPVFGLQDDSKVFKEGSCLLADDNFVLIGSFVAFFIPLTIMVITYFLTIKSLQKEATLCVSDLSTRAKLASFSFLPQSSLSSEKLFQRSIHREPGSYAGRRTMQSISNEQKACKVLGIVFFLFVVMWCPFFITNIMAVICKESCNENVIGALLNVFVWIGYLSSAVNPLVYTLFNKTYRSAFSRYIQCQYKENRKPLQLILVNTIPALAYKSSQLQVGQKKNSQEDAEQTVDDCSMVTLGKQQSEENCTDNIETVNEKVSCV
Dopamine D2 receptor and Serotonin 2a receptor (D2 and 5HT2a) (Rattus norvegicus), sequence (P61169 whole entry, looked up): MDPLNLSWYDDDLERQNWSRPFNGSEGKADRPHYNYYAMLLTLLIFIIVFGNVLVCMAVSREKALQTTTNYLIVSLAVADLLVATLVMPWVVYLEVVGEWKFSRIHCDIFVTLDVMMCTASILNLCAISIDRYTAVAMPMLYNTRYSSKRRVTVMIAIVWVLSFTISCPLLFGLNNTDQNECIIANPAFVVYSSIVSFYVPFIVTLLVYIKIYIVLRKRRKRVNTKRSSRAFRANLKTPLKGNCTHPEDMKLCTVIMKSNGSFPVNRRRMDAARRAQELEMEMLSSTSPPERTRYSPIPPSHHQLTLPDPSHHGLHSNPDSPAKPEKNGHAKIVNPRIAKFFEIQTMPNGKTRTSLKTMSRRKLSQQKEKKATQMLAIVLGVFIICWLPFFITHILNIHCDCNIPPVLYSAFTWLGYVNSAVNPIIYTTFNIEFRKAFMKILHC
Method in brief: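 Ratio of pKi values, 5-HT2A over D2, computed from competition radioligand binding in rat brain tissue.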

[16] = tested on: Mus musculus; test: Effect on 8-OH-DPAT-induced hypothermia in Swiss albino mouse assessed as change in rectal body temperature at 10 mg/kg, ip pretreated with compound for 45 mins followed by 8-OH-DPAT challenge and measured after 30 min by thermometer (reference value: -1.36 to -1.12 degreeC); type: functional, organism-based; details: time 75.0 min
[17] = Half life in pooled human liver microsomes assessed as parent compound remaining at 2.5 uM measured up to 45 mins in presence of NADPH by LC-MS analysis; type: ADME, Microsome
Method in brief: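 Compound at 2.5 μM (added from 100 μM stock in 50/50 acetonitrile/water) with 1 mg/mL pooled human liver microsomes and 250 μM NADPH in 0.1 M potassium phosphate pH 7.4 at 37 °C after 5-min preincubation. Sampled at 5, 10, 15, 30, 45 min into ice-cold acetonitrile with atropine internal standard; parent quantified by LC-MS (ESI+, [M+H]+); no-NADPH controls; half-time derived.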

[18] = biological target: 5-hydroxytryptamine receptor 2A (Rattus norvegicus, UniProt P14842); test: Displacement of [3H]-ketanserin from rat cerebral cortex 5HT2A receptor measured after 20 mins by liquid scintillation counter method
5-hydroxytryptamine receptor 2A, sequence (P14842 whole entry): as the sequence (P14842 whole entry, looked up) above
Method in brief: (§2)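 Competition binding in rat brain tissue membranes against D2, 5-HT1A and 5-HT2A sites; Ki reported as mean ± S.E.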

[19] = tested on: Mus musculus; test: Antipsychotic activity Swiss Albino mouse assessed as inhibition of DOI-induced head twitching by measuring number of episodes at 2.5 mg/kg, ip administered 30 mins prior to DOI stimulation (reference value: 19.63 to 19.88); type: functional; details: 0.5 h; method in brief: as §1
[20] = biological target: T1, 5-hydroxytryptamine receptor 1A (Rattus norvegicus, UniProt P19327); test: Displacement of [3H]-8-OH-DPAT from rat cerebral cortex 5HT1A receptor measured after 15 mins by liquid scintillation counter method
T1 sequence (P19327 whole entry): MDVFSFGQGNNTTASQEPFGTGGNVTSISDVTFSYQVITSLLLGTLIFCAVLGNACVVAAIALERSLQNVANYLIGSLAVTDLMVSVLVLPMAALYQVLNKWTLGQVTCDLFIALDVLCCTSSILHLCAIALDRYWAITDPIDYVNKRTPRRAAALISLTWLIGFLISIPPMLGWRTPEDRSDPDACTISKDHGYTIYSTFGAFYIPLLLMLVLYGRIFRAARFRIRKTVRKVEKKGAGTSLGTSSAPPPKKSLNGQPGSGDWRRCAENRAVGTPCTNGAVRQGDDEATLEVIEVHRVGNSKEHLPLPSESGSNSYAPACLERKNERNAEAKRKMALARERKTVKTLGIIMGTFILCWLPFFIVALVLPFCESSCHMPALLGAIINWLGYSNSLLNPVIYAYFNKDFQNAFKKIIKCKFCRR

[21] = tested on: Mus musculus; test: Antipsychotic activity Swiss Albino mouse assessed as inhibition of DOI-induced head twitching by measuring number of episodes at 5 mg/kg, ip administered 30 mins prior to DOI stimulation (reference value: 19.63 to 19.88); type: functional; details: 0.5 h; method in brief: as §1
[22] = tested on: Mus musculus; test: Effect on 8-OH-DPAT-induced hypothermia in Swiss albino mouse assessed as change in rectal body temperature at 20 mg/kg, ip pretreated with compound for 45 mins followed by 8-OH-DPAT challenge and measured after 45 min by thermometer (reference value: -1.04 to -0.78 degreeC); type: functional, organism-based; details: time 90.0 min
[23] = Effect on body temperature in Swiss Albino mouse assessed as rectal body temperature at 10 mg/kg, ip measured after 30 mins by thermometer (reference value: 0.16 to 0.33 degreeC); type: organism-based; details: in vivo, 0.5 h
[24] = Effect on body temperature in Swiss Albino mouse assessed as rectal body temperature at 20 mg/kg, ip measured after 60 mins by thermometer (reference value: 0.33 to 0.61 degreeC); type: ADME, organism-based; details: in vivo, 1 h
[25] = tested on: Mus musculus; test: Effect on 8-OH-DPAT-induced hypothermia in Swiss albino mouse assessed as change in rectal body temperature at 10 mg/kg, ip pretreated with compound for 45 mins followed by 8-OH-DPAT challenge and measured after 60 min by thermometer (reference value: -0.66 to -0.5 degreeC); type: functional, organism-based; details: time 105.0 min
[26] = biological target: D(2) dopamine receptor (Rattus norvegicus, UniProt P61169); test: Displacement of [3H] Spiperone from rat striatum dopamine D2 receptor measured after 30 mins by liquid scintillation counter method; method in brief: as §2
D(2) dopamine receptor, sequence (P61169 whole entry): as the sequence (P61169 whole entry, looked up) above

Structure (SMILES): O=C(NC1CC2CCC(C1)N2Cc1ccccc1Cl)c1ccc2ccccc2c1 (stereo not drawn)
- Activity [1]: 10.75
- deltaT [2]: 0.84 °C
- deltaT [3]: 0.44 °C
- deltaT [4]: -1.53 °C
- deltaT [5]: -2 °C
- deltaT [6]: -0.36 °C
- deltaT [7]: 1.34 °C
- deltaT [8]: -0.62 °C
- deltaT [9]: -0.97 °C
- deltaT [10]: -2.12 °C
- Activity [11]: 2
- deltaT [12]: 0.96 °C
- deltaT [13]: 1.39 °C
- Activity [14]: 2.5
- Ratio pKi [15]: 0.86
- deltaT [16]: -1.17 °C
- half-life at 2.5 µM [17]: 33 min
- pKi [18]: 6.40
- Activity [19]: 20
- pKi [20]: 6.80
- Activity [21]: 14.75
- deltaT [22]: -2.18 °C
- deltaT [23]: 0 °C
- deltaT [24]: 0.44 °C
- deltaT [25]: -0.12 °C
- pKi [26]: 7.46

Structure (SMILES): O=C(NC1CC2CCC(C1)N2Cc1ccccn1)c1ccc2ccccc2c1 (stereo not drawn)
- pKi [18]: 6.23
- pKi [20]: 6.50
- pKi [26]: 5.66

Structure (SMILES): O=C(NC1CC2CCC(C1)N2Cc1ccccc1Br)c1ccc2ccccc2c1 (stereo not drawn)
- pKi [18]: 6.87
- pKi [20]: 6.71
- pKi [26]: 7.64

Structure (SMILES): COc1ccccc1CN1C2CCC1CC(NC(=O)c1ccc3ccccc3c1)C2 (stereo not drawn)
- Activity [1]: 8.25
- deltaT [2]: 0.63 °C
- deltaT [3]: 0.16 °C
- deltaT [4]: -0.65 °C
- deltaT [5]: -1.47 °C
- deltaT [6]: -0.34 °C
- deltaT [7]: 0.26 °C
- deltaT [8]: -1.45 °C
- deltaT [9]: -1.37 °C
- deltaT [10]: -1.37 °C
- Activity [11]: 2
- deltaT [12]: 0.44 °C
- deltaT [13]: -0.26 °C
- Activity [14]: 2.5
- Ratio pKi [15]: 0.85
- deltaT [16]: -1.77 °C
- half-life at 2.5 µM [17]: 41.3 min
- pKi [18]: 6.04
- Activity [19]: 16.25
- pKi [20]: 7.08
- Activity [21]: 12.25
- deltaT [22]: -0.92 °C
- deltaT [23]: 0.23 °C
- deltaT [24]: 0.01 °C
- deltaT [25]: -1.08 °C
- pKi [26]: 7.11

Structure (SMILES): COc1cc(C(=O)NC2CC3CCC(C2)N3Cc2ccccc2)nc2ccccc12 (stereo not drawn)
- pKi [18]: 6.31
- pKi [20]: 7.52
- pKi [26]: < 5.00

Structure (SMILES): O=C(NC1CC2CCC(C1)N2Cc1ccccc1)c1ccc2ccccc2n1 (stereo not drawn)
- pKi [18]: 6.30
- pKi [20]: 7.20
- pKi [26]: 6.23

Structure (SMILES): Cc1ccccc1CN1C2CCC1CC(NC(=O)c1ccc3ccccc3c1)C2 (stereo not drawn)
- pKi [18]: 5.89
- pKi [20]: 6.72
- pKi [26]: 6.93

Structure (SMILES): O=C(NC1CC2CCC(C1)N2Cc1ccncc1)c1ccc2ccccc2c1 (stereo not drawn)
- pKi [18]: 5.95
- pKi [20]: 5.64
- pKi [26]: 5.57

Structure (SMILES): O=C(NC1CC2CCC(C1)N2Cc1cccc(C(F)(F)F)c1)c1ccc2ccccc2c1 (stereo not drawn)
- pKi [18]: 6.68
- pKi [20]: 6.89
- pKi [26]: 6.66
